Published values collected from several papers.
Lines come from different studies, so protocols differ. Values after ≈ are worked out from the molar mass of the structure shown.

| SMILES | target or system | assay | test system | conditions | endpoint | result |
| --- | --- | --- | --- | --- | --- | --- |
| OC(Cn1cncn1)(Cn1cncn1)c1ccc(F)cc1F | Aspergillus niger | microbial growth | ATCC16404 |  | MIC | 128 µg/mL (≈ 418 µM) |
| Nc1ccn(C[C@@H](CO)OCP(=O)(O)O)c(=O)n1 | Human alphaherpesvirus 1 | cytopathic effect | HEL |  | EC50 | 2 µM |
| CN[C@H](CC(C)C)C(=O)N[C@H]1C(=O)N[C@@H](CC(N)=O)C(=O)N[C@H]2C(=O)N[C@H]3C(=O)N[C@H](C(=O)N[C@H](C(=O)O)c4cc(O)cc(O)c4-c4cc3ccc4O)[C@H](O)c3ccc(c(Cl)c3)Oc3cc2cc(c3O[C@@H]2O[C@H](CO)[C@@H](O)[C@H](O)[C@H]2O[C@H]2C[C@](C)(N)[C@H](O)[C@H](C)O2)Oc2ccc(cc2Cl)[C@H]1O | Bacteroides fragilis | microbial growth, agar dilution |  | 48 h | MIC | > 16 µg/mL |
| CCCCCOc1ccc(-c2cc(-c3ccc(C(=O)N[C@H]4C[C@@H](O)[C@@H](O)NC(=O)[C@@H]5[C@@H](O)[C@@H](C)CN5C(=O)[C@H]([C@H](O)CC(N)=O)NC(=O)[C@H]([C@H](O)[C@@H](O)c5ccc(O)c(OS(=O)(=O)O)c5)NC(=O)[C@@H]5C[C@@H](O)CN5C(=O)[C@H]([C@@H](C)O)NC4=O)cc3)no2)cc1 | Lodderomyces parapsilosis | biofilm formation |  | 16 µg/mL | inhibition | 49% |
| COc1ccc(C(=O)c2c[nH]c3ncc(-c4ccc(N5CCN(C(=O)OC(C)(C)C)CC5)nc4)cc23)cc1 | MRC5 | cell growth or viability, MTT |  | 10 µM, 48 h | viability | 80.2% |
| [O-][N+]1=C(c2ccc(Cl)cc2)C2=NCCN2c2ccccc21 | Bacteroides fragilis | microbial growth |  |  | MIC50 | ≤ 0.06 µg/mL |
| O=C(c1ccc(F)cc1)c1c[nH]c2ncc(-c3ccnc(N4CCNCC4)c3)cc12 | MRC5 | cell growth or viability, MTT |  | 10 µM, 48 h | viability | 90.1% |
| O=c1c2ccccc2[se]n1-c1ccccc1 | MRC5 | cell growth or viability, MTT |  | 125 µM, 72 h | inhibition | 56% |
